The record followed here is ChEMBL document CHEMBL1811853, “Design and evaluation of 3-aminopyrazolopyridinone kinase inhibitors inspired by the natural product indirubin” (Bioorg Med Chem, 2011).

Test [1] deals with Tyrosine-protein kinase ABL1 (Homo sapiens, UniProt P00519). Nature of the test: Inhibition of ABL at 30 uM by microfluidic mobility shift assay. The method, boiled down: (§1)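 Single-concentration screen, singlicate, 30 uM final (diluted from 1 mM DMSO solutions), fluorescently tagged peptide substrate appropriate to each kinase, ATP at apparent Km for each protein. Phosphorylated and unphosphorylated peptides separated electrophoretically; conversion is the phosphorylated peak area over the sum of both peaks. No-inhibitor and no-ATP controls; H89 reference on each plate.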
Chain of Tyrosine-protein kinase ABL1 (P00519 whole entry): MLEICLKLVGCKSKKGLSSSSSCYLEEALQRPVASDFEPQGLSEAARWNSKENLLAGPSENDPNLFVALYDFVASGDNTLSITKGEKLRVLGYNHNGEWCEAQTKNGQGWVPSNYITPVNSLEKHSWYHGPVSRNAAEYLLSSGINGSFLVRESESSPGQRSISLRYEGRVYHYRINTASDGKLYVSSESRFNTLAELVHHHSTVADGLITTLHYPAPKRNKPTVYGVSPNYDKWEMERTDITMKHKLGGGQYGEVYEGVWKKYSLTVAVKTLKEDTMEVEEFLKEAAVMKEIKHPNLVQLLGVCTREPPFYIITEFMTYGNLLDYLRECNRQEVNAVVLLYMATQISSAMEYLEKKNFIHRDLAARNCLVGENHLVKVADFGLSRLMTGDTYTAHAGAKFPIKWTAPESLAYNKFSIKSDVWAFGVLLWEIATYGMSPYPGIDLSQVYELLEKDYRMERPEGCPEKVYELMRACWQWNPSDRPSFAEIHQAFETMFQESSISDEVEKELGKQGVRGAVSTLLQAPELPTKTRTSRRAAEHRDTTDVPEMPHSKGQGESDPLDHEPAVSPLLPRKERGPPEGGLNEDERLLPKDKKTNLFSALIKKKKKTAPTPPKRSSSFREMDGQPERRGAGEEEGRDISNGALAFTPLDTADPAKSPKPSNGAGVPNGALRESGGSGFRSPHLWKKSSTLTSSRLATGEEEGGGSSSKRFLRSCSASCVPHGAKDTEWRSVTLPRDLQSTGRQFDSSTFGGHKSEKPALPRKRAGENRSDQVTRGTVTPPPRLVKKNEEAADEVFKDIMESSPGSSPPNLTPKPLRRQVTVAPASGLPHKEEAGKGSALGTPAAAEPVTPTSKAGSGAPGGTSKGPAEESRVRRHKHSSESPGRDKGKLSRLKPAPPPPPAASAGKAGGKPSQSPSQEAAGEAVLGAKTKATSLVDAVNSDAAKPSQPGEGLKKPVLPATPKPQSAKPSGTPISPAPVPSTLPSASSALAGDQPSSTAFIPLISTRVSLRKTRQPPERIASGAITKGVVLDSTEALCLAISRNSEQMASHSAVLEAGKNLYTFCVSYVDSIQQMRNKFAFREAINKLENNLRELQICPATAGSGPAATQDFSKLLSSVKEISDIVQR

In test [2] the target is T1, Serine/threonine-protein kinase Chk1 (Homo sapiens) (UniProt O14757).
T1 sequence (whole entry): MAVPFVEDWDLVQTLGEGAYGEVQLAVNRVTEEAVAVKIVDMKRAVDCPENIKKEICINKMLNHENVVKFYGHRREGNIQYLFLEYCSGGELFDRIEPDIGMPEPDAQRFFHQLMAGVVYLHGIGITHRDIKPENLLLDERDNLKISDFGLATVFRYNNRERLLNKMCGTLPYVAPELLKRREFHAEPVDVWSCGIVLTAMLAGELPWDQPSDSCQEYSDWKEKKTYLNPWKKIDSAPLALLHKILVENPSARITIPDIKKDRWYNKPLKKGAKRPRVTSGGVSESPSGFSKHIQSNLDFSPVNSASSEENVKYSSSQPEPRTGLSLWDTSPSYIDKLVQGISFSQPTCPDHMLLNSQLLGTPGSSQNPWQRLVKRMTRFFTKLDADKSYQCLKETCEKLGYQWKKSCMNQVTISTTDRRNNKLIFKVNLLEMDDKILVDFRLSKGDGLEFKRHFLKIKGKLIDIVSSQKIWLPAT
In words: Inhibition of CHK1 at 30 uM by microfluidic mobility shift assay. The method, boiled down:
as §1

A short description of test [3]: Inhibition of PKA at 30 uM by microfluidic mobility shift assay. The method, boiled down:
as §1

In test [4] the target is Glycogen synthase kinase-3 beta (Homo sapiens) (UniProt P49841). In words: Inhibition of GSK3B at 30 uM by microfluidic mobility shift assay. The method, boiled down: as §1
Chain of Glycogen synthase kinase-3 beta (Homo sapiens) (P49841 whole entry, looked up): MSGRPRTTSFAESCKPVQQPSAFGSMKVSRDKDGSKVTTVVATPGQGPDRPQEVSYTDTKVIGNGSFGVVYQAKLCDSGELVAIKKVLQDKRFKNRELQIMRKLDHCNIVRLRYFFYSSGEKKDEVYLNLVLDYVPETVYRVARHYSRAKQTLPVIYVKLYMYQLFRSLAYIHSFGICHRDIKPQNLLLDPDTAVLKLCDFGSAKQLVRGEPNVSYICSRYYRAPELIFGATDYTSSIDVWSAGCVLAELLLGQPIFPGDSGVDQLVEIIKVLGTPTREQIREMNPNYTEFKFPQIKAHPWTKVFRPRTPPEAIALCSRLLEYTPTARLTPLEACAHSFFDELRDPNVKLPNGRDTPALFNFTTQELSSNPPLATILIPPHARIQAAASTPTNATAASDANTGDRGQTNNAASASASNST
In test [5] the target is MAP kinase-activated protein kinase 2 (Homo sapiens, UniProt P49137). In words: Inhibition of MAPKAPK2 at 30 uM by microfluidic mobility shift assay. The essentials: as §1
Test [6] addresses Proto-oncogene tyrosine-protein kinase Src (Homo sapiens, UniProt P12931). Nature of the test: Inhibition of SRC at 30 uM by microfluidic mobility shift assay. The essentials:
as §1

Test [7] deals with Insulin receptor (Homo sapiens) (UniProt P06213). Nature of the test: Inhibition of INSR at 30 uM by microfluidic mobility shift assay. The method, boiled down:
as §1

The target in test [8] is Tyrosine-protein kinase Fyn (Homo sapiens, UniProt P06241). In words: Inhibition of FYN at 30 uM by microfluidic mobility shift assay. The essentials: as §1
The target in test [9] is Ribosomal protein S6 kinase alpha-1 (Homo sapiens) (UniProt Q15418). Nature of the test: Inhibition of RSK1 at 30 uM by microfluidic mobility shift assay. The essentials: as §1
Test [10] deals with T2, Serine/threonine-protein kinase D2 (Homo sapiens) (UniProt Q9BZL6).
T2 sequence (whole entry): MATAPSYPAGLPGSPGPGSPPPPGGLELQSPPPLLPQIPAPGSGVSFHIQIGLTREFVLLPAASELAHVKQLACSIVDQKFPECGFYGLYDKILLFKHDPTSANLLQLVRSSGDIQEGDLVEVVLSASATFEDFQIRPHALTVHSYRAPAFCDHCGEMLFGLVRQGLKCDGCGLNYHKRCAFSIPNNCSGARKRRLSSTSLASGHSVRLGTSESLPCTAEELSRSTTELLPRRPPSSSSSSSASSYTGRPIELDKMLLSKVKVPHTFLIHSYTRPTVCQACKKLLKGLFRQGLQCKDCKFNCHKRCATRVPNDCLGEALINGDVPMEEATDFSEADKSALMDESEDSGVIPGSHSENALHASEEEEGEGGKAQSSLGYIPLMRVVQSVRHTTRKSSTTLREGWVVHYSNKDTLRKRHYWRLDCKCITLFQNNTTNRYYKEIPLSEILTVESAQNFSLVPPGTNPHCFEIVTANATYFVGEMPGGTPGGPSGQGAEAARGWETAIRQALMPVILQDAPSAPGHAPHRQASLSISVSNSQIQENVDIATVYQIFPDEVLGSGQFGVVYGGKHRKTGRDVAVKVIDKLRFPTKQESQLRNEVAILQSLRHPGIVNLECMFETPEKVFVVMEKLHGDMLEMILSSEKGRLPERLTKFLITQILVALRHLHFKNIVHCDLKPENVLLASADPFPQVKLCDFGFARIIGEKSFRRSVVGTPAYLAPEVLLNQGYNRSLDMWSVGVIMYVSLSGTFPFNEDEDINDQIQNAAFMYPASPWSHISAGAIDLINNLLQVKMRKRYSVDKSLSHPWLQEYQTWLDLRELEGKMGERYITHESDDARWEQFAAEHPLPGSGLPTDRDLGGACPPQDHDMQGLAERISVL
Nature of the test: Inhibition of PKD2 at 30 uM by microfluidic mobility shift assay. The method, boiled down:
as §1

The target in test [11] is Mitogen-activated protein kinase 3 (Homo sapiens) (UniProt P27361). Nature of the test: Inhibition of ERK1 at 30 uM by microfluidic mobility shift assay. The method, boiled down: as §1
Chain of Mitogen-activated protein kinase 3 (Homo sapiens) (P27361 whole entry): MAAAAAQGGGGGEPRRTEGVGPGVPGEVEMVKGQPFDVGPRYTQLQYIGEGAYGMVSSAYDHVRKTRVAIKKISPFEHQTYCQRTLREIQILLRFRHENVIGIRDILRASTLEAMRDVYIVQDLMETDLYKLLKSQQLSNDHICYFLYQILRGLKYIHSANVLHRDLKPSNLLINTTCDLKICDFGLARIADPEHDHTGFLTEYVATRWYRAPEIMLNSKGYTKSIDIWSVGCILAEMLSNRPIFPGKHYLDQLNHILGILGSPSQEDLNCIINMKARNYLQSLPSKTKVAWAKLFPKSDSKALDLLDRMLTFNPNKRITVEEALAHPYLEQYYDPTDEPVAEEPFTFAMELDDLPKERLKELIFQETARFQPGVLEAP
Test [12] addresses T3, Aurora kinase A (Homo sapiens) (UniProt O14965).
T3 sequence (whole entry): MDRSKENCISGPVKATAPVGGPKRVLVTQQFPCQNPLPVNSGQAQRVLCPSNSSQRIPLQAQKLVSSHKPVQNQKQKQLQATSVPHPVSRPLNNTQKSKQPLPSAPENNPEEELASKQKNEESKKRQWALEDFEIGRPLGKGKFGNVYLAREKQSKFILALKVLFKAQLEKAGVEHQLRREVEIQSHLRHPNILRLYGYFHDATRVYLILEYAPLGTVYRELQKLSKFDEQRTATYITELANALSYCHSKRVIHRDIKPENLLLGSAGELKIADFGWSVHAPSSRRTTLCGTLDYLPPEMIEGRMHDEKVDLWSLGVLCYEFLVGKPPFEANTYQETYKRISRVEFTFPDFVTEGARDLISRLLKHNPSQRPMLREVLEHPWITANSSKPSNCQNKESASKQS
In words: Inhibition of AurA at 30 uM by microfluidic mobility shift assay. The essentials: as §1

Test [13] has as its target Mitogen-activated protein kinase 1 (Homo sapiens) (UniProt P28482). Nature of the test: Inhibition of ERK2 at 30 uM by microfluidic mobility shift assay. The method, boiled down:
as §1

Test [14] has as its target Mitogen-activated protein kinase 14 (Homo sapiens, UniProt Q16539). In words: Inhibition of p38alpha at 30 uM by microfluidic mobility shift assay. The method, boiled down:
as §1

The target in test [15] is Tyrosine-protein kinase Lck (Homo sapiens, UniProt P06239). In words: Inhibition of LCK at 30 uM by microfluidic mobility shift assay. The essentials:
as §1

Test [16] addresses RAC-beta serine/threonine-protein kinase (Homo sapiens) (UniProt P31751). Nature of the test: Inhibition of AKT2 at 30 uM by microfluidic mobility shift assay. The method, boiled down: as §1
For test [17], the target named is Tyrosine-protein kinase Lyn (Homo sapiens, UniProt P07948). In words: Inhibition of LYN at 30 uM by microfluidic mobility shift assay. The essentials: as §1
Test [18] concerns the target RAC-alpha serine/threonine-protein kinase (Homo sapiens) (UniProt P31749). In words: Inhibition of AKT1 at 30 uM by microfluidic mobility shift assay. The essentials: as §1

Chain of Mitogen-activated protein kinase 14 (Q16539 whole entry): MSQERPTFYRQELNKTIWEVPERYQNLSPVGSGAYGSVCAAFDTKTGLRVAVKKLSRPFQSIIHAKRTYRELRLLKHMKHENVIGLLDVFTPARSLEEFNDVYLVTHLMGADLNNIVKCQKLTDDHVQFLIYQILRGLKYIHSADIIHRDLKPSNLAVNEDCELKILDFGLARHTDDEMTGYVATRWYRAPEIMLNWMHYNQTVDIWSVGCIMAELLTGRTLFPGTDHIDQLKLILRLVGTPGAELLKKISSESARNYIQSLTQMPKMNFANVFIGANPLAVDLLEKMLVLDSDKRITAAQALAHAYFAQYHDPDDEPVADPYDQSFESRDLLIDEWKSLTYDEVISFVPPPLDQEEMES
Chain of Insulin receptor (Homo sapiens) (P06213 28-758 limits assumed): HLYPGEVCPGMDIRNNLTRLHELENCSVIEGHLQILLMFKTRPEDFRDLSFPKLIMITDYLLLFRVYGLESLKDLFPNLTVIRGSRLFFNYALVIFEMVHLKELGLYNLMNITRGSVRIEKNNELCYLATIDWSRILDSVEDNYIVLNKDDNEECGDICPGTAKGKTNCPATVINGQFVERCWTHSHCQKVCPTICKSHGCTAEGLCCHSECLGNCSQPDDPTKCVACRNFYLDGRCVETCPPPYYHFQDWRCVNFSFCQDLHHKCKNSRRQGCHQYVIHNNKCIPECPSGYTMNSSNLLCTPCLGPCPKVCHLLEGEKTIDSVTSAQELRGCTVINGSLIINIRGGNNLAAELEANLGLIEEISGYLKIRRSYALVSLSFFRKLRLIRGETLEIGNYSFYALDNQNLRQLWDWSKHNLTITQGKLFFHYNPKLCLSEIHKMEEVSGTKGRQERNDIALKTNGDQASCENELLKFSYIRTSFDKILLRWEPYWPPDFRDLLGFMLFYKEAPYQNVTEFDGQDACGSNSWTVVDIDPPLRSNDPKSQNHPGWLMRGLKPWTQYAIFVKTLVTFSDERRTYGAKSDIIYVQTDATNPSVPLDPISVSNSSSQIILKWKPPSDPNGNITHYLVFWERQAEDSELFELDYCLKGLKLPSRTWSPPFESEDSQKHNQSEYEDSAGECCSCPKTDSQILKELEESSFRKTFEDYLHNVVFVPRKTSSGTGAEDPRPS
Chain of Insulin receptor (Homo sapiens) (P06213 763-1382 limits assumed): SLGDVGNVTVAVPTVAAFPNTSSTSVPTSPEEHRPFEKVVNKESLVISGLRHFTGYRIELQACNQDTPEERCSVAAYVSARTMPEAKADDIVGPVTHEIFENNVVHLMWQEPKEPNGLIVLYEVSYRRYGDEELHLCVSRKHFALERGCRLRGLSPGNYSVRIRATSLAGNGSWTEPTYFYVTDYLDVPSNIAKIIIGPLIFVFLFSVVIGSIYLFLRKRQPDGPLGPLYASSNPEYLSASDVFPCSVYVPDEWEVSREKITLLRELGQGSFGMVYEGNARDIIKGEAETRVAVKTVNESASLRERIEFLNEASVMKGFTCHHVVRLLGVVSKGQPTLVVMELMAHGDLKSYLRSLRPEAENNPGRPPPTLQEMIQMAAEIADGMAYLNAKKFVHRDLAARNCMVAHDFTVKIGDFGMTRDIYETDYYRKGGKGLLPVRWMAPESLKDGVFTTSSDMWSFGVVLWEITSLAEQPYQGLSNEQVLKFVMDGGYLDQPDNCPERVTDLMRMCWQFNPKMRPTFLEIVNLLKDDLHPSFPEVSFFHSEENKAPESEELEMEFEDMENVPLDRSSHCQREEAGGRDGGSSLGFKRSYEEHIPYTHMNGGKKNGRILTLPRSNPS
Chain of RAC-alpha serine/threonine-protein kinase (Homo sapiens) (P31749 whole entry): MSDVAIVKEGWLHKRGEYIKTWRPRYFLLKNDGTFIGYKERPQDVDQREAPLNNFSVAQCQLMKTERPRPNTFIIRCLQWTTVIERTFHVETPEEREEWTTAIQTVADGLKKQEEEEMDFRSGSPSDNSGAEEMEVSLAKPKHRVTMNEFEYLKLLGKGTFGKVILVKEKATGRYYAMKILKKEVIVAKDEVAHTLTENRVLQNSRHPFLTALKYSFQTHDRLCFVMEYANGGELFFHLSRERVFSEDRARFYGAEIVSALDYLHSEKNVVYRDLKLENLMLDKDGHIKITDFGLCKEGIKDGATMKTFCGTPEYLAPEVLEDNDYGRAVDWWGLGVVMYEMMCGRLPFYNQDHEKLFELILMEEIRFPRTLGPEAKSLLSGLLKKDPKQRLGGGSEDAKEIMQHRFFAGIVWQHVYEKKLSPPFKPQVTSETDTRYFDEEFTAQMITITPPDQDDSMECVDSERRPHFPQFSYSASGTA
Chain of Proto-oncogene tyrosine-protein kinase Src (P12931 2-536 limits assumed): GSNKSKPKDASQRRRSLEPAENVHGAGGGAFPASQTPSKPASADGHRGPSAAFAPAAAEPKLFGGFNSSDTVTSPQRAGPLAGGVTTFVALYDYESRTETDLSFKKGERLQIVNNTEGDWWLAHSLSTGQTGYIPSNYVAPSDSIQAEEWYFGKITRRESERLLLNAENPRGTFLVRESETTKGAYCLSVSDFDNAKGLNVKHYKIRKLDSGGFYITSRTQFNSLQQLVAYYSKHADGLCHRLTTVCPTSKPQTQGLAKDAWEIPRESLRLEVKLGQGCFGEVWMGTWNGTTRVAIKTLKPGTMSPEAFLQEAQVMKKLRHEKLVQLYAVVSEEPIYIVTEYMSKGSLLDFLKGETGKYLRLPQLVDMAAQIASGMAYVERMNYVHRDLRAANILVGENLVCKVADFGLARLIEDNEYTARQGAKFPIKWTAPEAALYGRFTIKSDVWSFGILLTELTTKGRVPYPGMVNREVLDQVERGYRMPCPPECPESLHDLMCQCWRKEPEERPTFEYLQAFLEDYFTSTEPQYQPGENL
Chain of Mitogen-activated protein kinase 1 (Homo sapiens) (P28482 whole entry): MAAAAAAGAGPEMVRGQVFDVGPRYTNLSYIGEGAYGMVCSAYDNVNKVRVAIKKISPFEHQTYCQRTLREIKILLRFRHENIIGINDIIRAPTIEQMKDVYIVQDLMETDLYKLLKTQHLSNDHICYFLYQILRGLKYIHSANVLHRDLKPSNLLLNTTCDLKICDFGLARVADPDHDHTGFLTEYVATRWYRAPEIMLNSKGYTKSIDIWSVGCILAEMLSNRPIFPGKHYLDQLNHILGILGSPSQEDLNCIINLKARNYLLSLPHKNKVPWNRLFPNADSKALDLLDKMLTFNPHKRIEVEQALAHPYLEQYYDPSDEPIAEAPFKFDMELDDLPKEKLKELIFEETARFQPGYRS

`COc1cccc(-c2cc3c(c(N)nn3C)c(=O)[nH]2)c1`: the inhibition was determined as 21% in [1]; 27% in test [2]; 7% in [3]; 61% in [4]; 47% in [5]; 30% in test [6]. Moreover, the inhibition stood at 6% in test [7]; 23% in test [8]; 22% in test [9]; 25% in test [10]; 19% in test [11]; 17% in [12]. Moreover, the inhibition in test [13] was 22%; in [14], 2%; in [15], 22%; in test [16] it was 1%; in [17], 26%; in test [18] it was -5%.

Consider `Cc1cc2c(c(NS(C)(=O)=O)nn2C)c(=O)[nH]1`, for which the inhibition in test [1] was -2%; in test [2] it was 7%; in test [3], -2%; in [4], 13%; in test [5] it was 1%; in test [6] it was -2%. Also, the inhibition is -6% in test [7]; 11% in test [8]; -6% in [9]; 8% in test [10]; 0% in test [11]; -8% in test [12]. Besides, the inhibition amounted to 3% in test [13]; 0% in [14]; 4% in test [15]; 16% in test [16]; 1% in test [17]; 1% in test [18].

Take `COc1ccc(-c2cc3nn(-c4ccccc4)c(N)c3c(=O)[nH]2)cc1`: the inhibition in [1] was 89%; in test [2], 5%; in [3] it was -6%; in [4], 14%; in [5] it was 7%; in [6] it was 89%. Further, the inhibition in test [7] turned out to be 0%; in test [8], 88%; in test [9] it was 4%; in [10], 28%; in [11] it was 8%; in test [12], 10%. The inhibition in test [13] came to 3%; in test [14], 38%; in test [15] it was 75%; in test [16], 0%; in test [17], 90%; in test [18] it was 16%.

Turning to `Cc1cc2nc(N)nc(N)c2c(=O)[nH]1`, the inhibition is 19% in test [1]; 15% in test [2]; -1% in test [3]; 36% in [4]; 26% in test [5]; 12% in test [6]. Besides, the inhibition was 0% in test [7]; 11% in test [8]; -4% in test [9]; 8% in [10]; 9% in test [11]; 10% in test [12]. Moreover, the inhibition in test [13] is 9%; in [14], -1%; in [15], 12%; in [16], 0%; in [17], 10%; in test [18] it was 5%.

With `COc1ccc(S(=O)(=O)Nc2nn(C)c3cc(C)[nH]c(=O)c23)c(OC)c1`, the inhibition in [1] was determined as 3%; in [2] it was 0%; in [3], 3%; in test [4], 0%; in test [5] it was 2%; in test [6], 2%. In addition, the inhibition is 2% in test [7]; 3% in [8]; -2% in test [9]; 14% in test [10]; 4% in test [11]; -9% in test [12]. Further, the inhibition is 1% in test [13]; -4% in test [14]; -1% in test [15]; 6% in test [16]; -1% in [17]; 10% in [18].

As to `CN1CCN(c2ccc(-c3cc4c(c(N)nn4C)c(=O)[nH]3)cc2)CC1`, the inhibition amounted to 80% in [1]; 67% in test [2]; 81% in test [3]; 45% in [4]; 45% in test [5]; 80% in [6]. The inhibition stood at 9% in test [7]; 65% in [8]; 14% in test [9]; 34% in test [10]; 13% in test [11]; 52% in test [12]. The inhibition is 4% in test [13]; 3% in test [14]; 65% in [15]; -1% in [16]; 54% in [17]; 8% in test [18].

Take `COc1ccc(-c2cc3[nH]nc(N)c3c(=O)[nH]2)cc1`: the inhibition stood at 55% in test [1]; 14% in [2]; 82% in [3]; 78% in test [4]; 59% in test [5]; 59% in test [6]. Moreover, the inhibition in test [7] is 6%; in [8] it was 50%; in test [9], 7%; in test [10], 28%; in test [11] it was 13%; in [12] it was 49%. Also, the inhibition turned out to be 12% in test [13]; 0% in [14]; 54% in test [15]; 11% in [16]; 56% in test [17]; 21% in test [18].
